Among the data in ChEMBL document CHEMBL1139179, “5-Alkynyl-2'-deoxyuridines: chromatography-free synthesis and cytotoxicity evaluation against human breast cancer cells” (Bioorg Med Chem, 2007) are IC50 values, retold here.

The subject of one test is MCF7. In words: Cytotoxicity against human MCF7 cells after 72 hrs. The test is classed as functional, cell-based. The note with it: MCF7, 72 h.
In the case of `Cc1ccc(C#Cc2cn([C@H]3C[C@H](O)[C@@H](CO)O3)c(=O)[nH]c2=O)cc1`, half-maximal inhibition (IC50) required 0.9 µM.
In the case of `O=c1[nH]cc(F)c(=O)[nH]1` [FLUOROURACIL], the half-inhibitory concentration (IC50) – broadly, the concentration at which inhibition is half-maximal – was 4.8 µM. Compared with the last molecule, the IC50 is about 5.3-fold higher.

The next test relates to MDA-MB-231. Briefly: Cytotoxicity against human MDA-MB-231 cells after 72 hrs. The test is classed as functional, cell-based. The following applies: MDA-MB-231, 72 h. Put shortly: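 MDA-MB-231 cells (100 μL at 5000 cells/mL) grown 72 h at 37 °C, 5% CO2, then given graded concentrations (six replicates) for a further 72 h. Glutardialdehyde fixation, 0.02 M crystal violet staining, 70% ethanol elution, absorbance at 590 nm. A day-0 biomass plate was subtracted and the control taken as 100%. IC50 is 50% proliferation inhibition, mean of at least two independent runs.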
`C#Cc1cn([C@H]2C[C@H](O)[C@@H](CO)O2)c(=O)[nH]c1=O`: the IC50 was determined as 4.4 µM.
Turning to `C[Si](C)(C)C#Cc1cn([C@H]2C[C@H](O)[C@@H](CO)O2)c(=O)[nH]c1=O`, the IC50 is 4.2 µM.
For `O=c1[nH]c(=O)n([C@H]2C[C@H](O)[C@@H](CO)O2)cc1C#CC1CC1`, the concentration for half-maximal inhibition (IC50) was > 50 µM.
Regarding `Cc1ccc(C#Cc2cn([C@H]3C[C@H](O)[C@@H](CO)O3)c(=O)[nH]c2=O)cc1`, the half-inhibitory concentration (IC50) was > 50 µM.
In the case of `CCCCCc1ccc(C#Cc2cn([C@H]3C[C@H](O)[C@@H](CO)O3)c(=O)[nH]c2=O)cc1`, the IC50 is 29.2 µM.
Still for that read-out and setting: then `CCCC#Cc1cn([C@H]2C[C@H](O)[C@@H](CO)O2)c(=O)[nH]c1=O`, with > 50 µM.
As for `O=c1[nH]c(=O)n([C@H]2C[C@H](O)[C@@H](CO)O2)cc1C#CC1(O)CCCCC1`, the half-maximal inhibitory concentration (IC50) is > 50 µM.
Turning to `CC(C)(C)c1ccc(C#Cc2cn([C@H]3C[C@H](O)[C@@H](CO)O3)c(=O)[nH]c2=O)cc1`, the 50% inhibitory concentration (IC50) was > 50 µM.
On the same count and under the same terms, then `O=c1[nH]cc(F)c(=O)[nH]1` [FLUOROURACIL], with 9.6 µM.

The subject of another test is MCF7. Briefly: Cytotoxicity against human MCF7 cells after 96 hrs. The note with it: MCF7, 96 h.
In the case of `C#Cc1cn([C@H]2C[C@H](O)[C@@H](CO)O2)c(=O)[nH]c1=O`, the half-inhibitory concentration (IC50) turned out to be 0.4 µM.
For `C[Si](C)(C)C#Cc1cn([C@H]2C[C@H](O)[C@@H](CO)O2)c(=O)[nH]c1=O`, half-maximal inhibition (IC50) required 1.6 µM.
The same measure, in the same setting: with `O=c1[nH]c(=O)n([C@H]2C[C@H](O)[C@@H](CO)O2)cc1C#CC1CC1` the figure was > 50 µM; with `CCCCCc1ccc(C#Cc2cn([C@H]3C[C@H](O)[C@@H](CO)O3)c(=O)[nH]c2=O)cc1`, 37 µM; with `CCCC#Cc1cn([C@H]2C[C@H](O)[C@@H](CO)O2)c(=O)[nH]c1=O`, > 50 µM.
For `O=c1[nH]c(=O)n([C@H]2C[C@H](O)[C@@H](CO)O2)cc1C#CC1(O)CCCCC1`, the IC50 was > 50 µM.
In turn, `CC(C)(C)c1ccc(C#Cc2cn([C@H]3C[C@H](O)[C@@H](CO)O3)c(=O)[nH]c2=O)cc1` returned a half-inhibitory concentration (IC50) of 9.5 µM.
